Measurements of several laboratories.
Compare with care: the assays were run in different laboratories.
CDK5: Cyclin-dependent kinase 5 (CDK5, Homo sapiens, UniProt Q00535)
CDK5 with p25: Cyclin-dependent kinase 5, with p25 (CDK5, Homo sapiens, UniProt Q00535)

SMILES | target | observed | action | method | concentration | endpoint | result
CC#CC(=O)N1CCC[C@H]1c1nc(-c2ccc(C(=O)Nc3ccccn3)cc2)c2c(N)nccn12 | CDK5 | enzyme activity | inhibitor | – | 1 µM | inhibition | 0%
C1=C/COCc2cc(ccc2OCCN2CCCC2)Nc2nccc(n2)-c2cccc(c2)COC/1 | CDK5 | binding | – | – | 0.1 µM | remaining binding | 100%
CCCCC(=O)Nc1ccc(-c2ccc3ncn(CCC)c(=O)c3c2)cn1 | CDK5 | binding | – | competition with immobilised ligand | 0.5 µM | remaining binding | 78%
Cc1ccc(NC(=O)c2ccnc(C(F)(F)F)c2)cc1-c1cc(OCCO)nc(N2CCOCC2)c1 | CDK5 | binding | – | competition with immobilised ligand | 1 µM | remaining binding | 95%
CO[C@@H]1[C@H](N(C)C(=O)c2ccccc2)C[C@H]2O[C@]1(C)n1c3ccccc3c3c4c(c5c6ccccc6n2c5c31)C(=O)NC4 | CDK5 | enzyme activity | inhibitor | – | 1 µM | inhibition | 0%
COc1ccc2oc(-c3ccc4nc(N)oc4c3)c/c(=N\c3ccccc3NC(=O)CCN)c2c1 | CDK5 with p25 | binding | – | – | 1 µM | remaining binding | 102%
C[C@]1(O)CCCN(c2nc(Nc3ccc(S(=O)(=O)N[C@H]4CC[C@H](CN5CCN(c6ccc(C7CCC(=O)NC7=O)cc6F)CC5)CC4)cc3Cl)ncc2C(F)(F)F)C1 (stereo partly shown) | CDK5 | binding | – | competition with immobilised ligand | 1 µM | remaining binding | 72%
CC(C)S(=O)(=O)c1ccc2nccc(Nc3ccc4sc(C5CCCC5)nc4c3)c2c1 | CDK5 with p25 | enzyme activity | inhibitor | – | 1 µM | activity vs control | 97.5%
C[C@]1(O)CCCN(c2nc(Nc3ccc(S(=O)(=O)N[C@H]4CC[C@H](CN5CCN(c6ccc(C7CCC(=O)NC7=O)cc6F)CC5)CC4)cc3F)ncc2C(F)(F)F)C1 (stereo partly shown) | CDK5 | binding | – | competition with immobilised ligand | 1 µM | remaining binding | 59%
COc1ccc2[nH]c3c4[nH]c5ccc(OC)cc5c4c4c(c3c2c1)C(=O)NC4=O | CDK5 | binding | – | competition with immobilised ligand | 1 µM | remaining binding | 75%
